Assay outcomes: PubChem, several laboratories
Rows were chosen to be rich in hits. Some 4% of all compounds tested hit in one or more screens of this group.
b-catenin transl: modulators of beta-catenin nuclear translocation, primary screen, imaging, HeLa cells, immunofluorescence, high-content. AID 1665, 2009. nuclear translocation activity, % at 5 µM. 0.3% of 190,000 active;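 active means nuclear translocation activity above 50% at 5 µM, with a well cell count of 50 or more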;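 further: per-cell ratio of nuclear to cytoplasmic median beta-catenin stain intensity; plate controls were DMSO negative control for no effect and GSK-3 inhibitor IX positive control for full effect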
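Technique: fluorescence imaging of beta-catenin antibody stain plus DAPI / Material: human HeLa cell line / Incubation: compound treatment 24 h, 37°C, 5% CO2 / Read-out basis: % activation of per-cell nuclear versus cytoplasmic median beta-catenin signal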
KCC2 mod: KCC2 cotransporter modulators, thallium flux, primary screen, cell-based, HEK293 KCC2, FluoZin-2 fluorescence, MLSMR; Solute carrier family 12 member 5 (Homo sapiens), Q9H2X9; KCC2 cells, thallium flux FluoZin-2 fluorescence; B-score of Tl+ flux slope (higher = more flux/activation; lower = inhibition) at 10 µM; 2.2% of 190,000 active;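 active means thallium flux slope and its plate-corrected score both differing from the plate sample mean at a set confidence after two filtering rounds, in either direction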;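 further: slope of fluorescence scaled to starting intensity during 10 to 20 s after thallium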
Target sequence (Q9H2X9 whole entry, looked up): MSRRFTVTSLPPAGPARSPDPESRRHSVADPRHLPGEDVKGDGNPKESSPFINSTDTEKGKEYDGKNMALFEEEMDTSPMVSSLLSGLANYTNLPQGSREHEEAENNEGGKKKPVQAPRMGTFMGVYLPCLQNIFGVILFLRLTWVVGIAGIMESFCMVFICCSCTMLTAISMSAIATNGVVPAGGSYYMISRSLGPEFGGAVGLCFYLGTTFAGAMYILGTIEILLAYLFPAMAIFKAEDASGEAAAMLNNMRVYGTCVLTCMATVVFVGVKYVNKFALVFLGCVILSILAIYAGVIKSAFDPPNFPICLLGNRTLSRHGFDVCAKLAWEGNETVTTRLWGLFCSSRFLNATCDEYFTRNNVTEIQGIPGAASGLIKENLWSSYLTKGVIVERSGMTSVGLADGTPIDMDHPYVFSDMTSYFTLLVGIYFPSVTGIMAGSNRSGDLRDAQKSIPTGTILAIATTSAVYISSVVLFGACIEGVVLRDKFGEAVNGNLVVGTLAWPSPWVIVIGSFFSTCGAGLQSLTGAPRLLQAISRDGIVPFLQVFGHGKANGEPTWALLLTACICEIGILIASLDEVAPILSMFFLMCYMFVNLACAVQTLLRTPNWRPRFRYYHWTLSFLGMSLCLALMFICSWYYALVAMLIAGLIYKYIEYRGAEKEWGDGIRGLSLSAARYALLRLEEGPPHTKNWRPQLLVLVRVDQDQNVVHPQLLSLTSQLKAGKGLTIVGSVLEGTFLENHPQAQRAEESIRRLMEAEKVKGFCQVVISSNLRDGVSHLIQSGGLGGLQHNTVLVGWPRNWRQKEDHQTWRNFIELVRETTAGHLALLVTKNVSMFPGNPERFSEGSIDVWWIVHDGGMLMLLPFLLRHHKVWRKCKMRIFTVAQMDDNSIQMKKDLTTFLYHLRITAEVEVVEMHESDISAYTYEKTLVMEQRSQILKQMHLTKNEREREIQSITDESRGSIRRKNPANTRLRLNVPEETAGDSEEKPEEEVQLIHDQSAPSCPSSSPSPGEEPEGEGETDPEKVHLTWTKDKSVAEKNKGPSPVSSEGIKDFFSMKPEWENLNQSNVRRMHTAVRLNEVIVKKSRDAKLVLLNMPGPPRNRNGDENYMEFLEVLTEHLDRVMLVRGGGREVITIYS
WT yeast gro inh: growth inhibition of WT strain, primary screen, mitochondrial fusion inhibitor project, WT and mutant strains, chemical genetic | mitochondrial fusion phenotypic screen | inhibition, % at 10 µM | 2.1% of 190,000 active | AID 1362, 2008; in the data active means inhibition above about 58%; tested in S. cerevisiae
Pf gametocyte: late stage P. falciparum gametocyte viability inhibitors, primary screen, ATP luminescence, HTS; P. falciparum stage V gametocytes, 24 h; inhibition, % at 10.9 µM; 0.065% of 150,000 active; AID 743093, 2013;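 active means inhibition above the mean plus 3 SD of compounds within the control limits, set per campaign, cut at about 38% in these data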;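 further: 0% = DMSO wells and 100% = medium only without gametocytes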
MT stabilize HCS: microtubule stabilizers in HeLa cells, primary screen, imaging, high-content imaging | HeLa tubulin immunostaining HCS, 24 h; share of cells brighter than vehicle mean+2SD | % tubulin-high responders, % at 10 µM | 0.83% of 200,000 active | AID 2205, 2009;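 active means plate Z-score above 3 for both tubulin-high and condensed-nucleus cell shares, with cell loss under 80%, at 10 µM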;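 further: anti alpha tubulin signal scored within the nucleus-defined area of each cell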
The depositor's hits bear a star; i = inactive; . = no result shown.

SMILES | b-catenin transl | KCC2 mod | WT yeast gro inh | Pf gametocyte | MT stabilize HCS
Cc1ccnc2nc(C(=O)OCC(=O)c3c[nH]c4ccccc34)nn12 | -5.6 | . | . | 5.6 | .
Cc1ccc(-n2c(O)c(/C=C3/C(c4ccccc4)=Nc4ccccc43)c(=O)[nH]c2=O)cc1 | -0.4 | -1.67 | 19.1 | . | 17.6*
Fc1ccccc1N=C1NN=C(c2ccccc2)CS1 | 0.9 | -0.969 | 26.8 | 16.3 | 5.3
CC(C)c1ccc(C2CC(=O)c3cnc(N4CCc5ccccc5C4)nc3C2)cc1 (stereo not given) | 3.5 | 0.329 | 58.3* | -0.4 | 1.2
Cc1nc(S/C(C(=O)O)=C2/C(=O)Nc3ccccc32)n[nH]1 | -0.9 | -0.0282 | . | 11.3 | .
Cc1ccc(CNC(=O)CSc2c3c(nc4ccc(Cl)cc24)CCCC3)o1 | . | 4.79* | -1.3 | . | 1.6
CC1=C(C#N)C(c2cccnc2)C2=C(N1)c1ccccc1C2=O (stereo not given) | -2.3 | -0.295 | -5.2 | -16.4 | 1.0
Cc1nn(C)c(C)c1N1C(=O)c2cccc3c(N)ccc(c23)C1=O | . | . | 1.1 | 13.5 | 3.3
CCCCN(CCCC)c1nc2ccccc2nc1C(C#N)C(=O)NCCCOC (stereo not given) | 1.7 | i | 14.6 | . | 3.0
CCN(CC)c1ccc(-c2n[nH]c(=S)n2-c2ccccc2)cc1 | 4.3 | 1.53 | 2.5 | . | 24.8*
CN1CCC(N(C)C(=O)CCc2nc3ccccc3n2-c2ccccc2)CC1 | -3.2 | . | -20.4 | 3.0 | 1.5
Cc1nn(-c2ccccc2)nc1C(=O)NN | 0.3 | . | . | 15.3 | .
COc1ccc(CCn2nnnc2C(CC(C)C)N2CCN(c3ncccn3)CC2)cc1OC (stereo not given) | 1.7 | . | 65.5* | . | 4.3
O=C(N/N=C/c1ccc2c(c1)OCO2)c1ccc2c(c1)OCCO2 | . | 0.12 | 12.1 | . | 12.4*
Cc1ccc(S(=O)(=O)c2c(C)cc(C)nc2Oc2cccc(C)c2C)cc1 | -2.8 | . | 66.3* | -8.0 | 1.9
COc1ccc(-n2cc(-c3ccccc3)c3c(N4CC(C)OC(C)C4)ncnc32)cc1 (stereo not given) | 0.1 | -2.77 | 68.5* | 15.0 | 1.4
CC(C)OC(=O)c1c(NS(=O)(=O)c2ccccc2)sc2c1CCCC2 | -1.9 | 23.1* | 47.3 | . | 5.0
O=C(N/N=C/c1cccc2ccccc12)c1n[nH]c2c1CCCC2 | 8.8 | -0.105 | -2.3 | 4.0 | 30.6*
O=C(COc1ccccc1-c1ccccc1)NCc1cccc(Cl)c1 | -2.9 | 0.0179 | 77.7* | -1.0 | 5.6
COc1cc(OC)nc(Oc2ccccc2C(=O)Oc2ccccc2Cl)n1 | . | -1.92 | 61.5* | -8.9 | 2.6
CC(=O)COc1cc(C)cc2oc(=O)c(C)c(C)c12 | 2.4 | -0.342 | 66.4* | . | 3.5
CC1(C)OC(=O)N(c2ccccc2)C12C=Cc1c(ccc3ccccc13)O2 (stereo not given) | -2.3 | -2.05 | 78.4* | . | 2.3
Cc1cc(NC(=S)Nc2ccc(C)c(Cl)c2)n[nH]1 | 6.9 | -0.412 | 74.7* | . | 3.2
O=S(=O)(Nc1ccc2c(c1)nc1n2CCN(Cc2ccccc2)C1)c1ccc(Cl)cc1 | -5.5 | -1.35 | 9.8 | 4.5 | 30.1*
COc1ccc(Cl)cc1N(CC(=O)N1CCCC1)S(C)(=O)=O | . | . | . | 7.4 | .
SMILES | b-catenin transl | KCC2 mod | WT yeast gro inh | Pf gametocyte | MT stabilize HCS
Cc1ccc2cccc(Oc3ccc([N+](=O)[O-])cc3[N+](=O)[O-])c2n1 | . | -2.09 | -7.5 | 14.1 | 15.8*
O=C(Nc1ccc(Br)cn1)c1ccc2nccnc2c1 | . | . | . | . | 11.6*
CN(C1=C(NC(=O)c2ccc(Cl)cc2)C(=O)c2ccccc2C1=O)c1ccccc1 | -0.9 | -1.65 | 72.8* | 10.3 | 7.8
COc1cc(NS(=O)(=O)c2ccc(C)cc2C)cc(OC)c1OC | 6.8 | -0.311 | -9.8 | 1.3 | 22.3*
O=C(Nc1cccc([N+](=O)[O-])c1)Nc1cccs1 | -0.5 | -1.38 | 0.6 | -7.3 | 3.4
Cc1ccc(CCSc2ccc(C(C)C)cc2)cn1 | -0.5 | -2.27 | 74.0* | 5.9 | 4.2
COc1ccc(/C=C/c2cc(C(=O)O)c3ccccc3n2)cc1 | 0.4 | -1.94 | . | -21.8 | .
O=C(c1cc(-c2cccs2)nc2ccccc12)N1CCN(c2ccccc2)CC1 | 25.1 | -0.22 | 44.4 | -8.2 | 19.1*
CCCC(=O)C1=C(N2CCCCC2)CC(C)(C)C(C(=O)OC)C1=O (stereo not given) | -1.0 | -0.373 | -13.8 | 4.6 | 2.1
CC(=O)Nc1ccc(S(=O)(=O)NCCC(=O)OCCN2C(=O)c3ccccc3C2=O)cc1 | 2.9 | -0.0945 | 73.3* | . | 1.5
C/C(=N\NC(=S)NC(C)C)c1ccc(Cl)s1 | -1.2 | 24.2* | 24.7 | -16.2 | 1.9
COc1cccc(/C=N/n2c(-c3cc(C)[nH]n3)n[nH]c2=S)c1O | 0.8 | 0.824 | . | -20.1 | .
COc1ccc(-c2noc(=O)n2Cc2cc(C)ccc2C)cc1 | 4.2 | -0.0421 | 11.6 | . | 11.4*
O=[N+]([O-])c1ccccc1NCCNS(=O)(=O)c1ccc(Cl)cc1 | -2.7 | -0.957 | -3.2 | . | 3.2
C=CC[n+]1c(/C=C2\C=Cc3cc(C)ccc3N2CC)ccc2ccccc21 | -1.9 | -1.25 | 78.6 | 16.0 | 12.4
Cc1ccc(C(=O)N2CCCc3ccccc32)c(F)c1F | . | . | . | -21.4 | .
O=C(NC(=S)NCc1ccc(-c2nc3ccccc3s2)cc1)c1ccco1 | -1.3 | 6.36* | -48.6 | -7.5 | 8.1
Cc1cc(C(F)(F)F)c2c(=O)[nH]c(=O)n(Cc3ccccc3)c2n1 | 2.1 | -4.33* | 1.8 | . | 1.5
O=C(OCc1csc(Nc2ccccc2)n1)c1ccc(Cl)cc1 | -2.6 | 0.549 | 75.6* | 8.8 | 4.1
O=C(Nc1nc(-c2ccc(-c3ccccc3)cc2)cs1)C1CCCO1 (stereo not given) | . | 0.466 | 24.6 | . | 42.1*
FC(F)(F)c1cccc(NC(=S)NNC(=S)Nc2cccc(C(F)(F)F)c2)c1 | 4.2 | -1.41 | . | . | .
O=c1c2cccnc2[nH]c(=S)n1CCCN1CCN(c2ccc(F)cc2)CC1 | -1.3 | 5.98* | 4.7 | 7.9 | 1.1
Cc1ccc(C)c(N2CCN(CCCNC(=O)Cn3cccc3C(=O)c3ccccc3C)CC2)c1 | -2.5 | 1.15 | 79.7* | 4.6 | 2.3
CCOP(=O)(OCC)c1nc(-c2cccc([N+](=O)[O-])c2)oc1N1CCCCC1 | -2.1 | -1.12 | -21.0 | -15.0 | 2.3
N#Cc1nc(COc2ccc(-c3ccccc3)cc2)oc1NCCCN1CCOCC1 | -5.9 | -0.847 | 76.8* | . | 1.8
COc1cc(/C=N/NC(=O)c2cc(-c3cccs3)nc3ccccc23)ccc1O | -0.9 | -0.0145 | . | 3.9 | .
CC(C)(C)n1nnnc1C(c1cccs1)N(Cc1ccccc1)Cc1cccnc1 (stereo not given) | -1.2 | -0.445 | 25.4 | . | 1.5
C=CCNC(=O)c1cccc(C(F)(F)F)c1 | 0.0 | -0.961 | -10.2 | . | 2.5
